Compound activity deposited in PubChem by Sanford-Burnham Center for Chemical Genomics.
Most compounds without a hit are left out; they make up all but 1.9% or so of the library.
Scp-1 inhibitor: inhibitors of human Scp-1 phosphatase. Recombinant Scp1, phosphopeptide, malachite green phosphate absorbance. inhibition, % at 20 µM. actives 0.88% (n = 340,000). AID 493091;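 active means inhibition above about 50% at 20 µM, limit read from the data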;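 further: plate controls were DMSO wells with enzyme for no effect and wells lacking enzyme for full effect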
Target sequence (Q9GZU7 76-261 limits assumed): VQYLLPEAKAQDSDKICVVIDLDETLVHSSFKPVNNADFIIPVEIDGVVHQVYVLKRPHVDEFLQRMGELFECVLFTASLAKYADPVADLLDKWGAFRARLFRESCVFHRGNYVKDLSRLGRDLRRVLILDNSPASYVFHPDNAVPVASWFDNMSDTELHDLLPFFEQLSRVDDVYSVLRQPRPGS
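Test system: SCP-1 phosphatase catalytic domain, residues 76-261 | Compound dosing: One concentration, 20 µM, with 1.0% DMSO | Schedule: 45 min room-temperature reaction, 5 min colour, 30 min stabiliser | Detection: Absorbance at 630 nm | Read-out basis: % inhibition of SCP-1 phosphate liberation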
CSN inh: inhibitors of human CSN-mediated cullin deneddylation. Q92905. Purified CSN, SCF-Nedd8-OG deneddylation, fluorescence polarization. AID 651999. inhibition, % at 12.5 µM. actives 0.38% (n = 360,000);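 active means pattern-corrected inhibition above about 35%, with an unprinted fluorescence ratio check between 0.5 and 1.5, limit read from the data, passing the limit was not always enough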;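 further: 0% = enzyme with substrate and 100% = substrate without enzyme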
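Assay system: purified human Csn5 enzyme expressed in HEK293T cells; measure: % inhibition; also added: SCFSkp2-Nedd8OG substrate at 10 nM final; technique: fluorescence polarization; times: reaction 90 min, room temperature; medium: Tris buffer pH 7.5, NaCl, DTT, Tween-20, trehalose, ovalbumin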
SUMO1 PPI mod: alters human SUMO1 binding to SIM partners; SUMO1 binding to a labelled peptide, TR-FRET, 1 h; inhibition, % at 20 µM; actives 0.33% (n = 360,000); P63165; AID 602429; in the data active means inhibition above about 37%
Target sequence (P63165 whole entry, looked up): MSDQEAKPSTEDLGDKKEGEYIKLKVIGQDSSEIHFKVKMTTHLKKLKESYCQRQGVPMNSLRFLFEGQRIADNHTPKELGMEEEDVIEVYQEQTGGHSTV
STEP block: STEP (human) phosphatase inhibition. P54829. recombinant STEP, OMFP fluorogenic substrate, fluorescence. inhibition, % at 20 µM. actives 0.25% (n = 360,000). AID 588621;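 active means inhibition at 20 µM, scaled per plate between control wells, above about 37%, limit read from the data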;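 further: 0% = DMSO with enzyme and substrate and 100% = substrate only without enzyme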
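Test system: STEP tyrosine phosphatase / Reagent: OMFP at 25 µM / Doses: 20 µM, 1% DMSO / Read-out: percent inhibition scaled to no-enzyme and uninhibited-enzyme controls, plate-pattern corrected / Detection: FITC-channel fluorescence of OMFP product / Medium: Bis-Tris buffer pH 6.0, 2.5 mM DTT, 0.005% Tween 20 / Schedule: 20 min at room temperature, dark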
DNMT1 inh: DNMT1 (human) enzyme inhibition; inhibition (reported as % activation of signal), % at 10 µM; DNMT1 molecular beacon, Hinp1I cleavage, fluorescence; P26358; actives 0.83% (n = 360,000); in the data active means inhibition above about 50%
LMPTP inh: blocks human LMPTP phosphatase. recombinant LMPTP-A, OMFP fluorogenic substrate, fluorescence intensity. inhibition, % at 20 µM. actives 0.22% (n = 360,000);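 active means compounds that cut the enzyme signal by at least half of the control window in the single-dose screen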;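 further: plate controls were DMSO wells with enzyme plus substrate for no effect and substrate without enzyme for full effect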
Target sequence (P24666 whole entry, looked up): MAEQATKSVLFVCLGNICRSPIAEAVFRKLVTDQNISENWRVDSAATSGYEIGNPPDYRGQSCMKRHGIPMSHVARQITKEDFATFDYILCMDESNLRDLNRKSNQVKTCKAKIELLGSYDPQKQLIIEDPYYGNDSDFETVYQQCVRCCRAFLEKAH
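Buffer or medium: Bis-Tris pH 6.0, DTT, detergent; Assay system: LMPTP-A enzyme; Quantity: 0.625 nM enzyme; Detection: endpoint fluorescence intensity; Times: 50 min dark incubation at room temperature; Controls: substrate-only low control, DMSO enzyme-plus-substrate high control; Doses: single 20 µM dose; Read-out: percent inhibition versus substrate-only and uninhibited controls; Reagent: 400 µM OMFP.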
The depositor's hits bear a star; . = not tested or not shown.

SMILES	Scp-1 inhibitor	CSN inh	SUMO1 PPI mod	STEP block	DNMT1 inh	LMPTP inh
O=C(Nc1cccc(-c2nc3cccnc3s2)c1)C1c2ccccc2Oc2ccccc21	-5	76*	14	5	21	7
Cc1csc(NC(=O)c2ccc(Br)s2)n1	77*	4	1	-1	-1	0
O=C1NC(=S)N(C(=O)c2ccc(F)cc2)/C1=C/c1ccccc1	-1	55*	-15	0	3	10
Cn1c(=O)c(NC2CCCCC2)c2c3c(cccc31)C(=O)c1ccccc1-2	-6	-91	-20	-143	42	1
COc1ccc(S(=O)(=O)N2CCC(C(=O)N[C@@H](C)C(=O)NC3CCCC3)CC2)cc1	-4	-10	8	0	-1	0
Cc1ccc[n+](C2C(c3ccc([N+](=O)[O-])cc3)C(C#N)=C([S-])NC2(O)C2CC2)c1 (stereo not drawn)	6	11	-10	2	4	17
Cc1ccc(Cc2c(-c3cccc(Cl)c3)nc3ccc(Cl)cn23)cc1	.	39*	3	-3	3	3
CCCc1ccc2oc(C(=O)N3CCC(N4CCCC(O)C4)CC3)c(C)c2c1 (stereo not drawn)	-3	2	-1	-1	-2	1
O=C(NCc1ccco1)c1ccc(S(=O)(=O)N2CCOCC2)cc1	33	25	7	12	76*	5
COc1ccc(NC(=O)C(=O)N/N=C\c2ccc(CNC(=O)C(=O)Nc3ccc(C)c(C)c3)o2)c(OC)c1	68*	.	.	.	.	.
Cc1cc(N/N=C/c2ccc(N(C)C)cc2)c2ccccc2n1	-4	-2	3	-1	-7	0
CC(=O)Oc1cc2cccc(OC(C)=O)c(=O)c2c(OC(C)=O)c1OC(C)=O	58*	29	-6	4	59*	30
CCOC(=O)C1=C(O)/C(=C/c2ccc(-c3ccccc3C(=O)O)o2)SC1=Nc1ccc(C)cc1	9	50*	6	4	23	7
CCOC(=O)/C(=C/c1ccc(OC(=O)c2ccncc2)cc1)C(C)=O	-12	36*	4	0	-2	0
CC(/C=C1\N=C(SCc2ccccc2Cl)SC1=O)=C\c1ccccc1	-5	0	0	-2	101*	2
O=C(CN1CCCN(S(=O)(=O)c2ccc(F)cc2)CC1)Nc1c(Cl)cccc1Cl	-6	109*	2	-2	1	-1
O=C(/C=C/c1ccncc1)c1ccc(NC(=O)c2ccccc2F)cc1	4	18	-3	14	6	57*
COc1cc(CC(NC(C)=O)C(=O)NC2CCN(c3nc(C)cc(C)c3C#N)CC2)cc(OC)c1 (stereo not drawn)	3	-2	42*	-1	13	-1
CC(C)(C)N1C(=O)Cc2c1nc(N)c1c(N)nc(N3CCCCC3CO)c(C#N)c21 (stereo not drawn)	9	53*	50*	12	6	28
CC(C)(C)OC(=O)N1CCC[C@H]1c1nnc(SCc2ccc(Cl)cc2)o1	-7	2	-2	0	0	-2
N#Cc1ccc(NC(=O)c2sc3cc(C(F)(F)F)cnc3c2-c2cccs2)cc1	-12	-1	56*	2	0	0
Cc1cccc(C(=O)NCCN2CCCC2)c1	-5	-4	-1	0	0	1
O=C1C(Cl)=C(N2CCCCC2)C(=O)C(Cl)=C1c1cnc(N2CCCCC2)s1	6	34	11	8	84*	16
Cc1[nH]n(-c2ccccc2)c(=S)c1C=Nc1ccc([N+](=O)[O-])cc1	74*	-2	-7	-4	6	-2
CCOc1ccc(N2CC(C(=O)Nc3cc(S(=O)(=O)N4CCCCC4)ccc3C)CC2=O)cc1 (stereo not drawn)	5	-6	1	-1	-1	-1
C[C@@H]1O[C@@H](OC[C@H]2O[C@@H](Oc3cc(O)c4c(=O)cc(-c5ccc(O)c(O)c5)oc4c3)[C@H](O)[C@@H](O)[C@@H]2O)[C@H](O)[C@H](O)[C@H]1O	-8	-1	-20	3	8	3
CC[n+]1c(C)sc2c(C)cc(C)cc21	0	-1	2	-4	-1	-2
